Target: T1, Dihydrofolate reductase (Gallus gallus, UniProt P00378)
T1 sequence (P00378 whole entry): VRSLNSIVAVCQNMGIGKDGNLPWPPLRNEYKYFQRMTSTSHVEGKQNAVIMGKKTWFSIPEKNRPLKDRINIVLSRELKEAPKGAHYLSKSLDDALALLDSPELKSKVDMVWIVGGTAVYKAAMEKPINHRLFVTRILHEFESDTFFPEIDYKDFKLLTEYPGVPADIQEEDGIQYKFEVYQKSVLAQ
Assay: Inhibitory activity against chicken dihydrofolate reductase at pH 7.2.

| Ki | SMILES |
| --- | --- |
| 6.76 µM | CCCCOCc1cccc(Cc2cnc(N)nc2N)c1 |
| 34.7 µM | COc1ccc(Cc2cnc(N)nc2N)cc1OC [Diaveridine] |
| 229 µM | COCCOc1c(OC)cc(Cc2cnc(N)nc2N)cc1OC [5-[3,5-Dimethoxy-4-(2-methoxy-ethoxy)-benzyl]-pyrimidine-2,4-diamine] |
| 10.2 µM | COc1ccc(Cc2cnc(N)nc2N)cc1C(F)(F)F |

Continued, compound first:

| SMILES | Ki |
| --- | --- |
| Nc1ncc(Cc2ccc([N+](=O)[O-])cc2)c(N)n1 | 42.7 µM |
| CN(C)c1ccc(Cc2cnc(N)nc2N)cc1 | 97.7 µM |
| Nc1ncc(Cc2ccccc2)c(N)n1 | 19.5 µM |
| Nc1ncc(Cc2cccc(F)c2)c(N)n1 | 20 µM |
| Cc1cccc(Cc2cnc(N)nc2N)c1 | 19.1 µM |
| Nc1ncc(Cc2ccc(F)cc2)c(N)n1 | 16.2 µM |
| Nc1ncc(Cc2cccc(Cl)c2)c(N)n1 | 9.77 µM |
| CC(=O)Nc1ccc(Cc2cnc(N)nc2N)cc1 | 55 µM |
| Nc1ncc(Cc2ccc(OC(F)(F)F)cc2)c(N)n1 | 55 µM |
| Nc1ncc(Cc2cccc(I)c2)c(N)n1 | 16.2 µM |

Target: T2, Dihydrofolate reductase (Bos taurus, UniProt P00376)
T2 sequence (P00376 whole entry): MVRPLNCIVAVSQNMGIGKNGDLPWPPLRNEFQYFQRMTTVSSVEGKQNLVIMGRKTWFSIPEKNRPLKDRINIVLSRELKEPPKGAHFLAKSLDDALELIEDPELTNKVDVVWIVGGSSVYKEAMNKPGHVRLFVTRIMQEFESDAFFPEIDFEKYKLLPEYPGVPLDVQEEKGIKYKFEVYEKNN
Assay: Inhibitory activity against bovine liver dihydrofolate reductase at pH 7.2.

| Ki | SMILES |
| --- | --- |
| 25.7 µM | Nc1ncc(Cc2ccc(O)c(O)c2)c(N)n1 |
| 2.19 µM | COc1ccc(Cc2cnc(N)nc2N)cc1OC [Diaveridine] |

The remaining lines, values behind:

| SMILES | Ki |
| --- | --- |
| Nc1ncc(Cc2ccc([N+](=O)[O-])cc2)c(N)n1 | 3.72 µM |
| CN(C)c1ccc(Cc2cnc(N)nc2N)cc1 | 6.17 µM |
| Nc1ncc(Cc2ccc(Cl)cc2)c(N)n1 | 2.51 µM |
| Nc1ncc(Cc2ccc(F)cc2)c(N)n1 | 3.09 µM |
| Nc1ncc(Cc2cccc(C(F)(F)F)c2)c(N)n1 | 1.66 µM |
| Nc1ncc(Cc2cccc(Cl)c2)c(N)n1 | 1.59 µM |
| CC(=O)Nc1ccc(Cc2cnc(N)nc2N)cc1[N+](=O)[O-] | 2.82 µM |
| Nc1ncc(Cc2ccc(Br)cc2)c(N)n1 | 3.8 µM |
| COc1ccc(Cc2cnc(N)nc2N)cc1 [5-(4-Methoxy-benzyl)-pyrimidine-2,4-diamine] | 4.47 µM |
| Cc1ccc(Cc2cnc(N)nc2N)cc1 | 5.37 µM |
| Nc1ncc(Cc2cccc(Br)c2)c(N)n1 | 1.55 µM |
| Nc1ccc(Cc2cnc(N)nc2N)cc1 | 11 µM |

Target: T2, Dihydrofolate reductase
Assay: Inhibitory activity against bovine liver Dihydrofolate reductase at pH 7.2.
Summary of the method: (§1)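 DHFR from chicken liver and from bovine liver, each assayed at pH 7.2 by the group's earlier-reported inhibition procedure. Potency is expressed as an apparent inhibition constant, reported as log(1/Ki app).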

| Ki | SMILES |
| --- | --- |
| 6.76 µM | COCCOc1ccc(Cc2cnc(N)nc2N)cc1OCCOC |
| 4.9 µM | COCCOc1ccc(Cc2cnc(N)nc2N)cc1 |
| 2.63 µM | COCCOc1cccc(Cc2cnc(N)nc2N)c1 |
| 2.82 µM | CCCCCCOc1ccc(Cc2cnc(N)nc2N)cc1 |

Further lines, the compound ahead of its results:

| SMILES | Ki |
| --- | --- |
| NC(=O)COc1cccc(Cc2cnc(N)nc2N)c1 | 5.37 µM |
| Nc1ncc(Cc2cc(O)cc(O)c2)c(N)n1 | 407 µM |
| CCCCCCCOc1ccc(Cc2cnc(N)nc2N)cc1 [5-(4-Heptyloxy-benzyl)-pyrimidine-2,4-diamine] | 3.55 µM |

Target: T1, Dihydrofolate reductase
Assay: Inhibitory activity against chicken Dihydrofolate reductase at pH 7.2.
Summary of the method: as §1

| Ki | SMILES |
| --- | --- |
| 14.8 µM | COCCOc1cccc(Cc2cnc(N)nc2N)c1 |

Reference: BindingDB's records for doi:10.1021/jm00346a020 (1982)
